Assay results: article PMC2119646 (The Journal of Cell Biology, 1993)

Key:
[1] = tested on: neovascularization in the rat cornea; assay: rat cornea neovascularization assay; assay type: in vivo; details: Table I, Hydron pellets with TSP1 protein or fragments at 25-30 nM, without bFGF, vigorous vessel ingrowth from the limbus at 7 d = positive
[2] = tested on: Bovine adrenal capillary endothelial cells; assay: endothelial cell migration in an inverted modified Boyden chamber; assay type: cell-based
Summary of the method: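 Bovine capillary endothelial cells at passages 10-15 were starved 24 h in DME/0.1% BSA and adhered 1-2 h at 37°C to a gelatinized filter. The chamber was reinverted, with test material in the top well, and incubated 3-4 h at 37°C. Migrated cells were counted in 10 high-power fields, in quadruplicate, with experiments repeated at least twice. Results were expressed as % of positive-control migration after background subtraction and corrected for >10% detachment.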

angiogenesis in vivo = details: Table VII; source Fibronectin, others; ref Eijan et al., 1991; cited from earlier work

**Q.** Which “Positive corneas/number implanted, Alone” value [1] does the source give for “TSP: Human thrombospondin-1 purified from platelet releasate, 450-kD trimer” here?
**A.** 0/5

**Q.** What about the “Migration of endothelial cells to upper chamber (%), Control, with bFGF” value ([2]; Table VI, bFGF 10 ng/ml plus TGFβ 0.2 ng/ml or TSP 2.5 µg/ml, no antiserum) of the same substance?
**A.** < 1%

**Q.** And the “ability to block endothelial cell migration stimulated by bFGF” value ([2]; bFGF 10 ng/ml, Fig. 4 b)?
**A.** complete inhibition

**Q.** For “TGF beta 1: Recombinant TGFβ1 purchased from R & D Sys. [reference compound]”, which “concentrations that stimulated endothelial cell migration” value ([2]; TGFβ dose response, Fig. 8) is on record?
**A.** 0.04 to 0.4 pM

**Q.** Which “ED50 for inhibition of migration with pure recombinant bFGF as inducer” value ([2]; retest of peptide with recombinant bFGF instead of conditioned media) does the source give for SPWD I C*SVTC*GGGVQKRSK [Mal III] here?
**A.** 7 µM

**Q.** Which “Migration of endothelial cells to upper chamber (%), Control” value ([2]; Table VI, addition alone: TGFβ 1 pg/ml or bFGF 10 ng/ml, no antiserum) does the source give for “bFGF: Recombinant bFGF, inducer and positive control [reference compound]” here?
**A.** 100%

**Q.** With G R G D as the substance, how does the “Small Peptides Able to Inhibit Angiogenesis In Vivo” value (angiogenesis in vivo) read?
**A.** Able to Inhibit Angiogenesis In Vivo
